From ChEMBL document CHEMBL1268956, “3-Urea-1-(phenylmethyl)-pyridones as novel, potent, and selective EP3 receptor antagonists” (Bioorg Med Chem Lett, 2010) come the findings set out here.

Cytochrome P450 3A4, sequence (P08684 whole entry): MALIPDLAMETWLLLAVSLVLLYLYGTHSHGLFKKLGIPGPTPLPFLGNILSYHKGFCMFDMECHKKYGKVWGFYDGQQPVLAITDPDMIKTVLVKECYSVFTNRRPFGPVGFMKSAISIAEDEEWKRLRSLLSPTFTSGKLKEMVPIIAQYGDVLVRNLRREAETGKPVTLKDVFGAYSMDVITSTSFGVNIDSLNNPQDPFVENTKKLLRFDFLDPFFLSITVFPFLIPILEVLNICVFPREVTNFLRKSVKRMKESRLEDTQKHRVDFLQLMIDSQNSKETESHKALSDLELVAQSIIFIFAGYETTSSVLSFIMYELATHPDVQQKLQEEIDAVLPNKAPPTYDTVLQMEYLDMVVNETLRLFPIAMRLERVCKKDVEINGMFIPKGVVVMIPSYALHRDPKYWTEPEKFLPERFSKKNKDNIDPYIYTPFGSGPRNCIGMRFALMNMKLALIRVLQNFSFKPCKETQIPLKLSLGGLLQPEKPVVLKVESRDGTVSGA
Cytochrome P450 2C9, sequence (P11712 whole entry): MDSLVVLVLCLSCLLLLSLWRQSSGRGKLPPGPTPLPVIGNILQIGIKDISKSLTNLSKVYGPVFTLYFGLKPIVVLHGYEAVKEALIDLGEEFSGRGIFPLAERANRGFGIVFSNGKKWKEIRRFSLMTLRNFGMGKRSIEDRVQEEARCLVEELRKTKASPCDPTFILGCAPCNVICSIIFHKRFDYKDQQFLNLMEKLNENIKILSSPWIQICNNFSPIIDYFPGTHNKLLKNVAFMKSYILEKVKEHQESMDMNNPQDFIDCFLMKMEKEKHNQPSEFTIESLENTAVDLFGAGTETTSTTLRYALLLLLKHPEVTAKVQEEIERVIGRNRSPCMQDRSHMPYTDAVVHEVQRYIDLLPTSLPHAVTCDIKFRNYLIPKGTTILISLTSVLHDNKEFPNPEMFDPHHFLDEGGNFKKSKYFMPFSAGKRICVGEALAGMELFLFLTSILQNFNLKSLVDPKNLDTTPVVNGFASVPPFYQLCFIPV

Test system in the first data set: not listed separately
Briefly: Half life in rat blood at 1.2 mg/kg, iv and 2 mg/kg, po. The data set is classed as ADME, organism-based.
Settings: not given
An outline of the steps:
(§1)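 Rats dosed at 1.2 mg/kg iv and 2.0 mg/kg po. Blood clearance, half-life, steady-state volume of distribution and oral bioavailability derived from the iv and po arms.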
Take `COc1cccc(NC(=O)Nc2cccn(Cc3ccccc3Cl)c2=O)c1`: the half-life is 1.3 h.

Another data set has as its target Cytochrome P450 2C9 (Homo sapiens, UniProt P11712). Briefly: Inhibition of CYP2C9. The class given is ADME.
Settings: not given
`COc1cccc(NC(=O)Nc2cccn(Cc3c(F)cccc3Cl)c2=O)c1`: half-maximal inhibition (IC50) required 3700 nM.

For another data set, the target named is Cytochrome P450 2C19 (Homo sapiens, UniProt P33261). Briefly: Inhibition of CYP2C19.
Cytochrome P450 2C19, sequence (P33261 whole entry): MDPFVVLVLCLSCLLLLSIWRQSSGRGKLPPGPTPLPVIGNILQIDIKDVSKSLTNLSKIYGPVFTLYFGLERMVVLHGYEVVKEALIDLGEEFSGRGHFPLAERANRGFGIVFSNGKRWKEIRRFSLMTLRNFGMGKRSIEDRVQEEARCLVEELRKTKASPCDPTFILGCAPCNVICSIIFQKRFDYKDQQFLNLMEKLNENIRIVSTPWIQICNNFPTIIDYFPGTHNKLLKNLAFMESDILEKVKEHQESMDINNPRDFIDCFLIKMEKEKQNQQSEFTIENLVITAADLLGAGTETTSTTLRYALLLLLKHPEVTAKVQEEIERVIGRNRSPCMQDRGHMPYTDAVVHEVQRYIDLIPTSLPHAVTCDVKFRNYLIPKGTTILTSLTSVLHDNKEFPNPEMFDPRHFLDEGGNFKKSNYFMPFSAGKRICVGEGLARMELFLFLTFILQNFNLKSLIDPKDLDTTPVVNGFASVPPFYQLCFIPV
Settings: not given
The class given is ADME.
For `COc1cccc(NC(=O)Nc2cccn(Cc3c(F)cccc3Cl)c2=O)c1`, the midpoint of inhibition, the IC50, lay at 4500 nM.

Another data set concerns the target Cytochrome P450 3A4 (Homo sapiens, UniProt P08684). Kind of data set: Inhibition of CYP3A4. The class given is ADME.
Settings: not given
`COc1cccc(NC(=O)Nc2cccn(Cc3c(F)cccc3Cl)c2=O)c1` registered an IC50 above 25000 nM.

A further data set addresses T1, Prostaglandin E2 receptor EP3 subtype (Homo sapiens, UniProt P43115).
T1 sequence (P43115 whole entry): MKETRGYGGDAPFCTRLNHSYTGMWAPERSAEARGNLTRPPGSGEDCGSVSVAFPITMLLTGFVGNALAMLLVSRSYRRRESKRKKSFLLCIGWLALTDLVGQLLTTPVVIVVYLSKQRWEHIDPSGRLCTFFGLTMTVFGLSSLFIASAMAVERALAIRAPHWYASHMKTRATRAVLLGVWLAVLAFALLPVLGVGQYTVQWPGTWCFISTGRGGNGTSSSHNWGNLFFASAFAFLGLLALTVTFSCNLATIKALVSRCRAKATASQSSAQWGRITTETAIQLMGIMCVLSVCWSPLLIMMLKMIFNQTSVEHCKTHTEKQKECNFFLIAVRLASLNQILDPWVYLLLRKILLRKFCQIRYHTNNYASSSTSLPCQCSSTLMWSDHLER
Briefly: Antagonist activity at human EP3 receptor expressed in human U2OS cells assessed as inhibition of PGE2-induced intracellular calcium mobilization by FLIPR assay. The data set is classed as functional, cell-based.
Settings: not given
(Calcium flux is commonly read through the fluorescence of an indicator in the cells.)
As to `COc1cccc(NC(=O)Nc2cccn(Cc3cc(F)ccc3Cl)c2=O)c1`, the Ki was 794 nM. On to `COc1cccc(NC(=O)Nc2cccn(Cc3ccc(F)cc3)c2=O)c1`, for which the Ki is 1260 nM. For `CCc1cccc(NC(=O)Nc2cc(Cl)cn(Cc3ccccc3Cl)c2=O)c1`, the Ki was 501 nM. The same measure, in the same setting: the figure for `CCc1cccc(NC(=O)Nc2cccn(Cc3c(F)cccc3Cl)c2=O)c1` is 6.31 nM; for `COc1cccc(C(=O)Nc2cccn(Cc3ccccc3Cl)c2=O)c1` it is above 25100 nM. On the same count and under the same terms, the figure for `COc1cccc(NC(=O)Nc2cccn(Cc3cccc(Cl)c3)c2=O)c1` is 398 nM; for `O=C(Nc1ccccc1Cl)Nc1cccn(Cc2ccccc2Cl)c1=O` it is 126 nM; for `CCc1ccccc1NC(=O)Nc1cccn(Cc2ccccc2Cl)c1=O` it is 3980 nM.

Turning to `COc1cccc(NC(=O)Nc2ccc(C)n(Cc3ccccc3Cl)c2=O)c1`, the Ki is 1260 nM.

`COc1cccc(NC(=O)Nc2cccn(Cc3ccc(F)cc3Cl)c2=O)c1`: the Ki is 398 nM. Same read-out and setting: with `O=C(Nc1cccc(I)c1)Nc1cccn(Cc2ccccc2Cl)c1=O` the figure was 398 nM; with `COc1cccc(NC(=O)Nc2cc(C)cn(Cc3ccccc3Cl)c2=O)c1`, 1260 nM. Turning to `COc1cccc(NC(=O)Nc2cccn(Cc3ccccc3Cl)c2=O)c1`, the Ki was 158 nM. Regarding `CCc1cccc(NC(=O)Nc2ccc(C)n(Cc3ccccc3Cl)c2=O)c1`, the Ki was 126 nM. Regarding `COc1cccc(NC(=O)Nc2cccn(Cc3ccccc3)c2=O)c1`, the Ki is 1000 nM. The same measure, in the same setting: with `CCc1cccc(NC(=O)Nc2cccn(Cc3ccc(F)cc3Cl)c2=O)c1` the figure was 126 nM; with `O=C(Nc1cccc(Cc2ccccc2)c1)Nc1cccn(Cc2ccccc2Cl)c1=O`, above 25100 nM. Still for that read-out and setting: with `CCc1cccc(NC(=O)Nc2cccn(Cc3ccccc3F)c2=O)c1` the figure was 100 nM; with `COc1cccc(NC(=O)Nc2cccn(Cc3c(F)cccc3Cl)c2=O)c1`, 25.1 nM; with `COc1cccc(N(C)C(=O)Nc2cccn(Cc3ccccc3Cl)c2=O)c1`, above 25100 nM.

Consider `O=C(Nc1ccccc1F)Nc1cccn(Cc2ccccc2Cl)c1=O`, for which the Ki was 158 nM.

On to `COc1ccc(NC(=O)Nc2cccn(Cc3ccccc3Cl)c2=O)cc1`, for which the Ki is above 25100 nM. In the case of `COc1cccc(NC(=O)Nc2cccn(Cc3ccc(C)cc3)c2=O)c1`, the Ki is 3160 nM.

As to `COc1cccc(NC(=O)Nc2cccn(Cc3cccc(F)c3)c2=O)c1`, the Ki was 1000 nM. Still for that read-out and setting: with `O=C(Nc1ccc(C(F)(F)F)cc1)Nc1cccn(Cc2ccccc2Cl)c1=O` the figure was above 25100 nM; with `Cc1ccccc1NC(=O)Nc1cccn(Cc2ccccc2Cl)c1=O`, 794 nM; with `CCc1cccc(NC(=O)Nc2cc(C)cn(Cc3ccccc3Cl)c2=O)c1`, 200 nM. For `N#Cc1cccc(NC(=O)Nc2cccn(Cc3ccccc3Cl)c2=O)c1`, the Ki was above 25100 nM. Take `COc1cccc(NC(=O)Nc2cccn(Cc3ccccc3Br)c2=O)c1`: the inhibitory constant (Ki) was 316 nM. Same read-out and setting: with `O=C(Nc1cccc(Cl)c1)Nc1cccn(Cc2ccccc2Cl)c1=O` the figure was 1000 nM; with `COc1cccc(CC(=O)Nc2cccn(Cc3ccccc3Cl)c2=O)c1`, above 25100 nM.

On to `COc1cccc(Cn2cccc(NC(=O)Nc3cccc(OC)c3)c2=O)c1`, for which the Ki was 2000 nM. Regarding `O=C(Nc1ccc(Cl)cc1)Nc1cccn(Cc2ccccc2Cl)c1=O`, the Ki was above 25100 nM. On the same count and under the same terms, the figure for `COc1ccc(Cn2cccc(NC(=O)Nc3cccc(OC)c3)c2=O)cc1` is 794 nM; for `COC(=O)Cc1cccc(NC(=O)Nc2cccn(Cc3ccccc3Cl)c2=O)c1` it is above 25100 nM. Same read-out and setting: the figure for `COc1ccccc1NC(=O)Nc1cccn(Cc2ccccc2Cl)c1=O` is 631 nM. With `Cc1ccc(NC(=O)Nc2cccn(Cc3ccccc3Cl)c2=O)cc1`, the Ki was 3160 nM. The same measure, in the same setting: the figure for `O=C(Nc1cccc(F)c1)Nc1cccn(Cc2ccccc2Cl)c1=O` is 1580 nM; for `Cc1cccc(NC(=O)Nc2cccn(Cc3ccccc3Cl)c2=O)c1` it is 251 nM; for `O=C(Nc1cccc(Br)c1)Nc1cccn(Cc2ccccc2Cl)c1=O` it is 1000 nM. Still for that read-out and setting: the figure for `CCc1cccc(NC(=O)Nc2c(C)ccn(Cc3ccccc3Cl)c2=O)c1` is above 25100 nM; for `CCc1cccc(NC(=O)Nc2cccn(Cc3cccc(C(F)(F)F)c3)c2=O)c1` it is 200 nM. On to `COc1cccc(NC(=O)Nc2cccn(Cc3ccccc3C)c2=O)c1`, for which the Ki is 2510 nM. Still for that read-out and setting: the figure for `CC(=O)c1cccc(NC(=O)Nc2cccn(Cc3ccccc3Cl)c2=O)c1` is above 25100 nM; for `COc1cccc(NC(=O)Nc2cccn(Cc3ccc(Cl)cc3)c2=O)c1` it is 1000 nM. As to `O=C(Nc1ccccc1I)Nc1cccn(Cc2ccccc2Cl)c1=O`, the Ki was 5010 nM. Turning to `O=C(O)Cc1cccc(NC(=O)Nc2cccn(Cc3ccccc3Cl)c2=O)c1`, the Ki is above 25100 nM. The same measure, in the same setting: with `CCc1ccc(NC(=O)Nc2cccn(Cc3ccccc3Cl)c2=O)cc1` the figure was above 25100 nM. Consider `COc1cccc(NC(=O)Nc2cccn(Cc3cccc(C)c3)c2=O)c1`, for which the Ki is 1260 nM.

As for `COc1cccc(NC(=O)Nc2cccn(Cc3ccccc3F)c2=O)c1`, the Ki is 501 nM.

Consider `CC(C)c1cccc(NC(=O)Nc2cccn(Cc3ccccc3Cl)c2=O)c1`, for which the Ki is 63.1 nM.

Test system in a further data set: not listed separately
Briefly: Volume of distribution at steady state in rat blood at 1.2 mg/kg, iv and 2 mg/kg, po. The data set is classed as ADME, organism-based. Conditions: read-out: Vdss. Put shortly:
as §1
As to `COc1cccc(NC(=O)Nc2cccn(Cc3ccccc3Cl)c2=O)c1`, the Vd came to 3.4 L/kg.

Another data set deals with Cytochrome P450 2D6 (Homo sapiens, UniProt P10635). Kind of data set: Inhibition of CYP2D6. The data set is classed as ADME.
Cytochrome P450 2D6, sequence (P10635 whole entry): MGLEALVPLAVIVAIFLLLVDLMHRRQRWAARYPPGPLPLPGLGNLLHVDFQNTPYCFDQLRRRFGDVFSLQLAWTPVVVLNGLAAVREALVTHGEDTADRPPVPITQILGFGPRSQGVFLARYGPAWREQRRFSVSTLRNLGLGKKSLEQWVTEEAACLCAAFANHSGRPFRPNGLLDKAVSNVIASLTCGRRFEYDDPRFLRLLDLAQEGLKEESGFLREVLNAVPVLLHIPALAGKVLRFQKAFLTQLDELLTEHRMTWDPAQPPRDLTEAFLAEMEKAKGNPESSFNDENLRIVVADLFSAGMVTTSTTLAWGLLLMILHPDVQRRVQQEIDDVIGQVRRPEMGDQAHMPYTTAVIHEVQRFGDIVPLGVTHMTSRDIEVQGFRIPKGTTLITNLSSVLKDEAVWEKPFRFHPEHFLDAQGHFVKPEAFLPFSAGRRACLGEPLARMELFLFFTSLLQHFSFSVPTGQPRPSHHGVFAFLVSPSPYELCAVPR
Settings: not given
In turn, `COc1cccc(NC(=O)Nc2cccn(Cc3c(F)cccc3Cl)c2=O)c1` registered an IC50 above 25000 nM.

Test system in another data set: not listed separately
Briefly: Oral bioavailability in rat blood at 1.2 mg/kg, iv and 2 mg/kg, po. The data set is classed as ADME, organism-based.
Settings: not given
Put shortly:
as §1
The compound `COc1cccc(NC(=O)Nc2cccn(Cc3ccccc3Cl)c2=O)c1` yielded a bioavailability of 27%.

Test system in a further data set: not listed separately
Briefly: Clearance in rat blood at 1.2 mg/kg, iv and 2 mg/kg, po. The class given is ADME, organism-based.
Settings: not given
An outline of the steps:
as §1
As to `COc1cccc(NC(=O)Nc2cccn(Cc3ccccc3Cl)c2=O)c1`, the clearance is 24 mL/min/kg.

Test system in the next data set: not listed separately
Briefly: Permeability across artificial membrane. The class given is ADME. To be noted: PAMPA; read-out: permeability. Background: In PAMPA a lipid-coated filter parts donor from acceptor wells.
Regarding `COc1cccc(NC(=O)Nc2cccn(Cc3ccccc3Cl)c2=O)c1`, the Papp stood at 55 ×10⁻⁶ cm/s. Turning to `COc1cccc(NC(=O)Nc2cccn(Cc3c(F)cccc3Cl)c2=O)c1`, the Papp came out at 22 ×10⁻⁶ cm/s.

The term half-life denotes the time in which the quantity being followed falls by half. The term IC50 denotes the concentration that gives 50% inhibition. The low end stands for greater potency, the high end for weaker potency. What is called Ki is the equilibrium dissociation constant of an inhibitor or competing ligand from its target. The bioavailability is the share of a dose that reaches the circulation, judged against a reference dose that is usually intravenous.
